# Compounds with a hit are over-represented: about 6.3% of the library has one in this group of screens.
# tolC growth inh = E. coli tolC mutant growth inhibition | growth inhibition, % at 10 µM (by protocol) | 2.2% of 65,000 active | E. coli BW25113 tolC mutant growth, OD615;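 active means growth inhibition at or above a cutoff equal to the mean over every tested compound plus 3 SD, cut at about 60% in these data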;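 further: growth measured after 20 h incubation at 37 °C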
#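 Test system: E. coli BW25113 ΔtolC::kan bacteria | Medium: Kanamycin-containing LB broth (50 µg/mL) | Dosing: One dose of 10 µM final | Times: 20 h incubation with compound, 37 °C | Detection: Optical density read at 615 nm | Read-out basis: Percent growth inhibition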
# PostGolgi yeast = growth inhibition of a yeast mutant, post-Golgi transport screen; post-Golgi transport phenotypic cell assay; inhibition, % at 10 µM; 0.9% of 98,000 active;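 further: yeast cells grown in 1536-well plates; yeast grown about 18 h at 30C before absorbance read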
# Ecoli WT expand = E. coli BW25113 growth inhibition, expanded screen; OD600 absorbance; AID 710; 0.15% of 98,000 active; growth inhibition, % at 100 µM;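 active means growth inhibition above about 50% at one test dose, limit read from the data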;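 further: growth measured after 20 h incubation at 37 °C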
# PostGolgi ctrl = yeast control strain growth, post-Golgi counter-screen; efflux-deficient yeast background strain, growth absorbance A615, 16 h; inhibition, % at 10 µM; 5% of 98,000 active
# An asterisk follows results filed as active; · = not tested or not shown. Unless noted, no stated cut-off is given here; in the data, active means inhibition above about 30%; inactive means the rest.
SMILES,tolC growth inh,PostGolgi yeast,Ecoli WT expand,PostGolgi ctrl
CCOC(=O)N1CCN(c2c(NCC3CCN(Cc4cccc(C)c4)CC3)c(=O)c2=O)CC1,-1,4,-4,7
CCNc1nc(SCc2ccccc2)nc(N2CCOCC2)n1,66*,15,2,14
COc1ccc(C(=O)Nc2ccc(S(=O)(=O)NCc3ccco3)cc2)cc1OC,-9,-5,-2,33*
COc1cc(-c2cc(OC)c3c(C)oc(C)c3c(=O)c2)ccc1O,7,7,7,45*
CC1=C(C(=O)OCCOC(C)C)C(c2cc3c(cc2Br)OCO3)CC(=O)N1 (stereo unspecified),·,16,-3,32*
C=C(C)Cn1c(NCCOC)nc2c1c(=O)[nH]c(=O)n2C,-11,6,-3,10
O=C(NCCN1CCOCC1)N1CCOCC1,-23,7,1,13
O=C(Nc1ccccc1F)c1ccc2nc(N3C(=O)CCC3=O)sc2c1,·,0,-1,44*
CCCS(=O)(=O)Nc1cc(C(F)(F)F)ccc1OCCOC,1,1,3,4
COc1cccc(-c2nnc(NC(=O)c3cccc(F)c3)o2)c1,100*,·,·,·
CC(C)(C)C1CCC2(CC1)C(C#N)=C(SCC(=O)NC1CCCCC1)NC(=O)C2C#N (stereo unspecified),75*,2,2,24
O=C1Nc2ccccc2C(O)(C(=O)NCc2ccc3c(c2)OCO3)N1c1ccc(Cl)c(Cl)c1 (stereo unspecified),·,-19,-3,20
O=C(CCn1c(=S)[nH]c2ccccc2c1=O)NCCCN1CCOCC1,·,5,3,2
CCC(=O)c1cc(F)c(N2CCN(S(=O)(=O)c3ccc(C)cc3)CC2)cc1C,23,28,-7,35*
COc1cccc(C(=O)SC2=NCCS2)c1,-28,-10,-3,17
Cc1ccc(N(CC(O)CN2CCOCC2)S(=O)(=O)c2ccc3ccccc3c2)cc1 (stereo unspecified),13,-2,5,19
O=C(CN1C(=O)CNC1=O)Nc1cccc(C(F)(F)F)c1,-6,0,4,5
Cc1ccc(OC(=O)CCc2c(C)nc3ncnn3c2C)cc1,-14,-1,-2,-1
Cc1c(CCOC(=O)CC23CC4CC(CC(C4)C2)C3)sc[n+]1Cc1ccccc1,·,7,19,17
COc1ccc(C(=O)NCCSCc2ccccc2C)cc1,·,-2,11,19
Cc1cccc2sc(NC(=O)C3c4ccccc4Oc4ccccc43)nc12,·,53*,-14,58*
COc1ccc(S(=O)(=O)NC(CC(=O)NCCc2ccc(OC)c(OC)c2)c2ccco2)cc1 (stereo unspecified),-3,-2,-11,4
O=CNCC(=O)NCCc1ccc(Cl)cc1,-15,-3,3,24
O=S(=O)(c1ccc(Cl)cc1)n1nnc2ccccc21,·,10,-1,3
CCOC(=O)C1CCN(CC(O)COc2ccc(C(C)(C)C)cc2)CC1 (stereo unspecified),-1,29,22,59*
SMILES,tolC growth inh,PostGolgi yeast,Ecoli WT expand,PostGolgi ctrl
COC(=O)c1sccc1NC(=O)CSc1ccccc1NS(=O)(=O)c1ccc(Br)cc1,·,-20,-15,32*
O=C1c2ccccc2C(=O)N1CCc1csc(-c2cccc(Cl)c2)n1,·,-12,-5,7
CC(=O)Nc1ccc(C(=O)CSc2ncn(-c3ccccc3)n2)cc1,2,2,-1,35*
Cc1sc(NC(=O)c2ccco2)c(CN2CCN(c3ccc(F)cc3)CC2)c1C,·,5,-3,4
Cc1nn(-c2nc3ccccc3[nH]2)c(N)c1-c1ccc(Cl)cc1,·,-2,-8,72*
COc1ccccc1-c1c(C(F)(F)F)oc2cc(OC(=O)c3ccccc3[N+](=O)[O-])ccc2c1=O,·,4,0,31*
CCCS(=O)(=O)c1c(S(=O)(=O)CCC)c2c3ccccc3ccn2c1C(N)=O,-7,1,7,4
CC1CCN(c2c(NCc3ccc(C(=O)N4c5ccccc5CC4C)cc3)c(=O)c2=O)CC1 (stereo unspecified),47,1,-1,-4
Cc1[nH]c2ccccc2c1Cc1nnc(SCc2ccccc2)o1,·,11,-17,35*
Cc1ccc(S(=O)(=O)/C(C#N)=C/c2c(N3CC(C)OC(C)C3)nc3c(C)cccn3c2=O)cc1 (stereo unspecified),·,-3,-11,10
COc1ccc(OC)c(NC(=O)CN2C(=O)NC3(CCOc4ccccc43)C2=O)c1 (stereo unspecified),·,15,1,0
O=S(=O)(Nc1ccc2c(c1)OCCO2)c1ccc2oc3ccccc3c2c1,98*,9,-7,59*
Cc1ccc2cccc(Oc3nnnn3-c3ccccc3)c2n1,5,18,5,30*
COC(=O)c1[nH]c2ccc(Cl)cc2c1NC(=O)CN1CCc2cc(OC)c(OC)cc2C1,33,4,-7,31*
COc1ccc(-c2nc(-c3ccccc3)nc(N3CCN(C)CC3)c2C#N)cc1,·,-3,-5,33*
FC(F)(F)c1cccc(Cn2nnnc2-c2cccc(C(F)(F)F)c2)c1,·,2,5,13
CN(C)C(=O)c1ccccc1Sc1ccc(Cl)cc1Cl,·,-2,5,12
CC1CCCCC1NC(=O)c1ccc(N2CCCC2=O)cc1 (stereo unspecified),-6,-17,2,33*
COc1cccc(C2C(C(=O)OCc3ccccc3)=C(C)Nc3ncnn32)c1OC (stereo unspecified),4,2,-9,-3
CCCCC(=O)Nc1ccc(C(=O)NNC(=O)c2ccccc2Br)cc1,·,0,2,-10
O=C1CCCC2=C1C1(CCCC1)N=C(Nc1nc3ccccc3s1)N2,-8,1,-8,9
O=C(COc1ccc2ccccc2c1)NNC(=O)Cc1cccc2ccccc12,·,4,-6,-3
CCOC(=O)C1C2C=CC3(CN(c4ccccc4CC)C(=O)C13)O2 (stereo unspecified),-22,·,·,·
Cc1ccc(CNC(=O)c2cc3c(-c4ccc(Cl)cc4)nn(C)c3s2)o1,16,-7,-8,53*
O=C(NCCc1ccccc1F)C(=O)Nc1nccs1,·,-11,-4,30*
SMILES,tolC growth inh,PostGolgi yeast,Ecoli WT expand,PostGolgi ctrl
O=C(Nc1ccccc1Sc1ccccc1)C1CCCO1 (stereo unspecified),10,-3,0,38*
Cc1cc(N2CCOCC2)nc(-c2ccc([N+](=O)[O-])cc2)n1,·,0,-7,10
Brc1ccccc1-c1nnc2sc(-c3ccc4c(c3)OCCO4)nn12,13,3,-4,60*
Cc1ccc(-c2csc(N(CC3CCCO3)C(=O)c3ccco3)n2)cc1 (stereo unspecified),67*,·,·,·
Cn1c(NCc2ccccc2)cc(=O)n(C)c1=O,1,0,7,8
Cc1ccc(OCC(=O)N/N=C/c2ccc([N+](=O)[O-])o2)cc1,·,5,29,21
C=CCSc1nc(O)c(CC)c(=O)n1C(C)CC (stereo unspecified),24,-2,1,7
CCC(=O)Nc1ccc2c(c1)nc(CN1CCN(C(C)=O)CC1)n2C,·,9,-1,4
CN(C)c1ncc(S(=O)(=O)c2ccc(Cl)cc2)c(-c2ccccc2)n1,·,-4,-6,23
O=S(=O)(c1ccccc1)c1nc(-c2cccs2)oc1NCC1CCCO1 (stereo unspecified),25,-4,5,8
Cc1cc(N2CCOCC2)nc(SCc2ccc(Cl)cc2Cl)n1,·,0,-5,42*
O=C(COc1ccc(Cl)cc1)Nc1ccc(N2CCN(C(=O)c3ccco3)CC2)cc1,·,88*,-6,13
CCCC(c1nnnn1Cc1ccc(OC)cc1)N1CCN(c2ccccc2)CC1 (stereo unspecified),18,3,-16,31*

# From PubChem
